The source made the active and inactive calls. The rule behind the calls is not given here.
What was measured:
Homo sapiens [1] = assay: Antitumor activity against human SK-RC-52 cells xenografted BALB/c nu/nu mouse assessed as inhibition of tumor growth at 20 mg/kg, ip; assay type: functional, organism-based; set-up: dose 20 mg/kg
Mus musculus [2] = assay: Toxicity in human SK-RC-52 cells xenografted BALB/c nu/nu mouse assessed as effect on body weight at 20 mg/kg, ip; assay type: organism-based; set-up: dose 20 mg/kg, route intraperitoneal; conditions: in vivo
Mus musculus [3] = assay: Drug uptake in human LS 174T cells xenografted BALB/c nu/nu mouse at 1.26 umol, iv after 2 hrs; assay type: ADME, organism-based, LS174T; conditions: in vivo
Summary of the method: (§1)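 Balb/c nu/nu mice carried subcutaneous LS174T tumors of about 500 mg. They received 680 µg (1.26 µmol) of fluorescent compound in the tail vein and were sacrificed 1 h or 2 h later. Fluorescence microscopy was done on 10 µm sections of tumor, muscle, heart, lung, intestine, spleen, kidney and liver. Exposures were 900 ms (1 h) and 1100 ms (2 h).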

Mus musculus [4] = assay: Drug uptake in human LS 174T cells xenografted BALB/c nu/nu mouse at 1.26 umol, iv after 1 hr; assay type: ADME, organism-based, LS174T; conditions: in vivo; summary of the method: as §1
Kidney = assay: Drug uptake in human LS 174T cells xenografted BALB/c nu/nu mouse kidney at 1.26 umol, iv after 1 hr; assay type: ADME, organism-based, LS174T; conditions: in vivo; summary of the method: as §1
Liver = assay: Drug uptake in human LS 174T cells xenografted BALB/c nu/nu mouse liver at 1.26 umol, iv after 1 hr; assay type: ADME, organism-based, LS174T; conditions: in vivo; summary of the method: as §1
Carbonic anhydrase 9 [5] = biological target: T1, Carbonic anhydrase 9 (Homo sapiens, UniProt Q16790); assay: Inhibition of human CA9 catalytic domain using 4-nitrophenylacetate substrate by colorimetry
Summary of the method: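 CA IX esterase activity was measured colorimetrically via conversion of 4-nitrophenylacetate and reported as Ki. Line 15 was run in the presence of 10 µM mouse serum albumin.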

[6] = Drug uptake in human LS 174T cells assessed as increase in fluorescence intensity at 3 uM by FACS method relative to untreated control; assay type: ADME, cell-based; conditions: ls174t
Summary of the method: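 LS174T cells were incubated with fluorescein-labelled compound at 0.26 or 3 µM and analysed by flow cytometry in the FITC channel. Mean fluorescence was compared with unstained cells. Free FAM served as a dye control, and polyclonal anti-CA IX staining confirmed antigen presence.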

Intestine = assay: Drug uptake in human LS 174T cells xenografted BALB/c nu/nu mouse intestine at 1.26 umol, iv after 1 hr; assay type: ADME, organism-based, LS174T; conditions: in vivo; summary of the method: as §1
Mus musculus [7] = assay: Toxicity in human SK-RC-52 cells xenografted BALB/c nu/nu mouse assessed as effect on body weight at 340 ug, iv administered as 5 weekly injection schedule for 3 consecutive weeks; assay type: organism-based; conditions: in vivo
Summary of the method: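 SK-RC-52 xenografted Balb/c nude mice, n = 5, given 340 µg (17 mg/kg) per injection i.v. in saline with 15% (v/v) DMSO. Body weight was monitored during therapy and expressed as % of body weight on day 1 of treatment.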

Albumin = Albumin (Homo sapiens, UniProt P02768); assay: Binding affinity to HSA by isothermal titration calorimetry; assay type: ADME
Albumin, sequence (P02768 whole entry): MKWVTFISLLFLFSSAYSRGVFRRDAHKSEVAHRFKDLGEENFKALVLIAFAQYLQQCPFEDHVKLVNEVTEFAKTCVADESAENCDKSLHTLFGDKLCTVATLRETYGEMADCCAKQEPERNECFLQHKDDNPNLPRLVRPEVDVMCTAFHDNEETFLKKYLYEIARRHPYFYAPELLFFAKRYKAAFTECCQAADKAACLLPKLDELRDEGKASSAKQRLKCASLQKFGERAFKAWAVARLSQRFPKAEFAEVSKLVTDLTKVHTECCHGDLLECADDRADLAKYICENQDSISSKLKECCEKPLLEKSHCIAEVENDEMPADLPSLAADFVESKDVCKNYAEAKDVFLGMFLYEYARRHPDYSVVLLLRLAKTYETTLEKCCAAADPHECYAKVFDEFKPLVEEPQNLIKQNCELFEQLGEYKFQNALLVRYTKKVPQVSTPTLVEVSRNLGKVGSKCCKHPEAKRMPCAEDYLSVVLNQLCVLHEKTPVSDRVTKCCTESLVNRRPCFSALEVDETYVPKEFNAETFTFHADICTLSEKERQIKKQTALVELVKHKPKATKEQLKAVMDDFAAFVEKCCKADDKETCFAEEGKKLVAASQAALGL

LS174T [8] = assay: Antitumor activity against human LS 174T cells xenografted BALB/c nu/nu mouse assessed as inhibition of tumor growth at 340 ug, iv administered as 5 weekly injection schedule for 2 consecutive weeks; assay type: functional, organism-based
Summary of the method: (§2)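 Subcutaneous xenografts in Balb/c nude mice, n = 5 per group. Dosing was 340 µg (17 mg/kg, 0.5 µmol) per injection i.v. Vehicle was saline with 15% (v/v) DMSO, and controls received vehicle alone. Read-out was tumor volume over time, given as mean ± SE.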

Blood [9] = assay: Drug level in human SK-RC-52 cells xenografted BALB/c nu/nu mouse blood at 0.5 umol. iv; assay type: ADME, cell-based; conditions: read-out: Drug uptake
Summary of the method: (§3)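 A bolus i.v. injection of 340 µg (0.5 µmol) was given to tumor-bearing mice. Blood concentration was estimated immediately at the end of the bolus injection.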

Blood [10] = assay: Drug level in human LS 174T cells xenografted BALB/c nu/nu mouse blood at 0.5 umol. iv; assay type: ADME, cell-based, LS174T; conditions: in vivo, read-out: Drug uptake; summary of the method: as §3
Carbonic anhydrase 9 [11] = biological target: T1, Carbonic anhydrase 9; assay: Binding affinity to human CA9 catalytic domain by isothermal titration calorimetry
Homo sapiens [12] = assay: Antitumor activity against human SK-RC-52 cells xenografted BALB/c nu/nu mouse assessed as inhibition of tumor growth at 340 ug, iv administered as 5 weekly injection schedule for 3 consecutive weeks; assay type: functional, organism-based; summary of the method: as §2
Mus musculus [13] = assay: Toxicity in human SK-RC-52 cells xenografted BALB/c nu/nu mouse assessed as effect on body weight at 25 mg/kg, ip; assay type: organism-based; set-up: dose 25 mg/kg, route intraperitoneal; conditions: in vivo
LS174T [14] = assay: Antitumor activity against human LS 174T cells xenografted BALB/c nu/nu mouse assessed as inhibition of tumor growth at 25 mg/kg, ip; assay type: functional, organism-based; set-up: dose 25 mg/kg
Summary of the method: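 Balb/c nude mice with subcutaneous LS174T human colorectal xenografts, dosed i.p. at 25 mg/kg/day. Vehicle controls received saline containing 15% (v/v) DMSO i.v. Tumor growth was followed as mean tumor volume ± SE, n = 5 per group. Body weight was also tracked as % of day-1 weight.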

For `CCN(CC)CCNC(=O)c1c(C)[nH]c(/C=C2\C(=O)Nc3ccc(F)cc32)c1C` [SUNITINIB], the Activity (Homo sapiens [1]) was “Active” and the Activity (Mus musculus [2]) was “Non-toxic”.
With `NS(=O)(=O)c1nnc(NC(=O)c2ccc(-c3c4ccc(=O)cc-4oc4cc(O)ccc34)c(C(=O)O)c2)s1` the Drug uptake (Mus musculus [3]) was “Active”, the Drug uptake (Mus musculus [4]) was “Active” and the Drug uptake (Kidney) was “Active”. For the same compound, the Drug uptake (Liver) was “Active”, the Ki (Carbonic anhydrase 9 [5]) was 220 nM and the “fold change (FC)” value [6] was greater than 10. For the same compound, the Drug uptake (Intestine) was “Active”.
For `NS(=O)(=O)c1nnc(NC(=O)CCC(=O)NC(CCCCNC(=O)CCCc2ccc(I)cc2)C(=O)O)s1` (stereo not drawn), the Activity (Mus musculus [7]) was “Non-toxic”, the Kd (Albumin) was 820 nM and the Activity (LS174T [8]) was “inactive”. For the same compound, the concentration (Blood [9]) was 250 µM, the concentration (Blood [10]) was 250 µM and the Kd (Carbonic anhydrase 9 [11]) was 3.2 nM. The Activity (Homo sapiens [12]) was “Active”.
With `O=c1[nH]cc(F)c(=O)[nH]1` [FLUOROURACIL] the Activity (Mus musculus [13]) was “Toxic” and the Activity (LS174T [14]) was “Active”.

Reference: ChEMBL document CHEMBL1154037, “In vivo targeting of tumor-associated carbonic anhydrases using acetazolamide derivatives” (Bioorg Med Chem Lett, 2009)
